Values after ≈ are worked out from the molar mass of the structure shown. Active and inactive are the calls of the source. The rule behind the calls is not given here.
Tests used:
[1] = tested on: L929; assay: Cytotoxicity against mouse L929 cells assessed as inhibition of cell growth after 5 days by MTT assay; format: cell-based; details: L929, 120 h
In short: (§1)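 IC50 determined by the previously described in vitro cytotoxicity method against mouse fibroblast L929 and HeLa-derived KB-3.1 cells. Compounds were tested from a starting concentration of 37 μg/mL.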

[2] = tested on: Staphylococcus aureus; assay: Antibiofilm activity against Staphylococcus aureus DSM 1104 at 75 ug/ml after 24 hrs by crystal violet staining based assay relative to control; format: functional; details: DSM 1104, 24 h
In short: (§2)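 S. aureus set to 0.5 McFarland turbidity and grown with serially diluted compounds in CASO broth with 4% glucose, 24 h, 37 °C. Biofilm stained with crystal violet 15 min, washed three times, dye extracted with dilute acetic acid, absorbance read at 550 nm. Two repeats of three parallel experiments; methanol as negative control.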

[3] = tested on: Staphylococcus aureus; assay: Antimicrobial activity against Staphylococcus aureus DSM 1104 by serial dilution method; format: functional
[4] = tested on: Staphylococcus aureus; assay: Antibiofilm activity against Staphylococcus aureus DSM 1104 at 150 ug/ml after 24 hrs by crystal violet staining based assay relative to control; format: functional; details: DSM 1104, 24 h; in short: as §2
[5] = tested on: Staphylococcus aureus; assay: Antibiofilm activity against Staphylococcus aureus DSM 1104 at 37 ug/ml after 24 hrs by crystal violet staining based assay relative to control; format: functional; details: DSM 1104, 24 h; in short: as §2
[6] = tested on: Staphylococcus aureus; assay: Antibiofilm activity against Staphylococcus aureus DSM 1104 preformed biofilm after 24 hrs by crystal violet staining based assay; format: functional, organism-based
In short: (§3)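 S. aureus set to 0.5 McFarland turbidity; biofilm preformed 24 h in CASO broth with 4% glucose, then exposed to compounds a further 24 h at 37 °C. Remaining biofilm quantified by crystal violet staining. Triplicate, two repetitions.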

[7] = tested on: Candida albicans; assay: Antibiofilm activity against Candida albicans DSM 11225 preformed biofilm after 24 hrs by MTT assay; format: functional, organism-based
In short: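 C. albicans set to 0.5 McFarland turbidity; biofilm preformed 4 h at 37 °C in SB broth, then treated with serially diluted compounds for a further 24 h at 37 °C. Dispersal read by MTT reduction. Triplicate, two repetitions; methanol as negative control.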

[8] = tested on: Wickerhamomyces anomalus; assay: Antimicrobial activity against Pichia anomala DSM 6766 by serial dilution method; format: functional
In short: (§4)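 MIC by serial dilution in microtiter plates, in triplicate. YMG medium for yeasts and filamentous fungi, EBS for bacteria. Starting concentration 300 μg/mL.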

[9] = tested on: Staphylococcus aureus; assay: Antimicrobial activity against Staphylococcus aureus DSM 346 by serial dilution method; format: functional; in short: as §4
[10] = tested on: Mucor plumbeus; assay: Antimicrobial activity against Mucor plumbeus MUCL 49355 by serial dilution method; format: functional; in short: as §4
[11] = tested on: Escherichia coli; details: DSM 498
[12] = tested on: KB 3-1; assay: Cytotoxicity against human KB 3.1 cells assessed as inhibition of cell growth at 37 ug/ml after 5 days by MTT assay; format: cell-based; details: kb 3-1, 120 h
[13] = tested on: L929; assay: Cytotoxicity against mouse L929 cells assessed as inhibition of cell growth at 37 ug/ml after 5 days by MTT assay; format: cell-based; details: l929, 120 h
[14] = tested on: Yamadazyma tenuis; assay: Antimicrobial activity against Candida tenuis MUCL 29982 by serial dilution method; format: functional; in short: as §4
[15] = tested on: Bacillus subtilis; assay: Antimicrobial activity against Bacillus subtilis DSM 10 by serial dilution method; format: functional; in short: as §4
[16] = tested on: Micrococcus luteus; assay: Antimicrobial activity against Micrococcus luteus DSM 1790 by serial dilution method; format: functional; in short: as §4
[17] = tested on: Staphylococcus aureus; assay: Antibiofilm activity against Staphylococcus aureus DSM 1104 at 256 ug/ml after 24 hrs by crystal violet staining based assay relative to control; format: functional; details: DSM 1104, 24 h; in short: as §2
[18] = tested on: Staphylococcus aureus; assay: Antibiofilm activity against Staphylococcus aureus DSM 1104 preformed biofilm at 256 ug/ml after 24 hrs by crystal violet staining based assay relative to control; format: functional; details: DSM 1104, 24 h; in short: as §3
[19] = tested on: KB 3-1; assay: Cytotoxicity against human KB 3.1 cells assessed as inhibition of cell growth after 5 days by MTT assay; format: cell-based; details: KB 3-1, 120 h; in short: as §1
[20] = tested on: Staphylococcus aureus; assay: Antibiofilm activity against Staphylococcus aureus DSM 1104 at 64 ug/ml after 24 hrs by crystal violet staining based assay relative to control; format: functional; details: DSM 1104, 24 h; in short: as §2
[21] = tested on: Staphylococcus aureus; assay: Antibiofilm activity against Staphylococcus aureus DSM 1104 preformed biofilm at 64 ug/ml after 24 hrs by crystal violet staining based assay relative to control; format: functional; details: DSM 1104, 24 h; in short: as §3
[22] = tested on: Staphylococcus aureus; assay: Antibiofilm activity against Staphylococcus aureus DSM 1104 preformed biofilm at 128 ug/ml after 24 hrs by crystal violet staining based assay relative to control; format: functional; details: DSM 1104, 24 h; in short: as §3
[23] = tested on: Candida albicans; assay: Antibiofilm activity against Candida albicans DSM 11225 preformed biofilm at 16 ug/ml after 24 hrs by MTT assay relative to control; format: functional; details: DSM 11225, 24 h
[24] = tested on: Staphylococcus aureus; assay: Antibiofilm activity against Staphylococcus aureus DSM 1104 after 24 hrs by crystal violet staining based assay; format: functional, organism-based; in short: as §2
[25] = tested on: Candida albicans; assay: Antimicrobial activity against Candida albicans DSM 11225 by serial dilution method; format: functional
[26] = tested on: Candida albicans; assay: Antibiofilm activity against Candida albicans DSM 11225 preformed biofilm at 8 ug/ml after 24 hrs by MTT assay relative to control; format: functional; details: DSM 11225, 24 h
[27] = tested on: Staphylococcus aureus; assay: Antibiofilm activity against Staphylococcus aureus DSM 1104 at 16 ug/ml after 24 hrs by crystal violet staining based assay relative to control; format: functional; details: DSM 1104, 24 h; in short: as §2
[28] = tested on: Staphylococcus aureus; assay: Antibiofilm activity against Staphylococcus aureus DSM 1104 at 128 ug/ml after 24 hrs by crystal violet staining based assay relative to control; format: functional; details: DSM 1104, 24 h; in short: as §2
[29] = tested on: Escherichia coli; assay: microbe, parasite or virus in culture; details: DSM 498

Molecule: C/C(=C\c1csc(C)n1)[C@@H]1C[C@@H]2O[C@]2(C)CCC[C@H](C)[C@H](O)[C@@H](C)C(=O)C(C)(C)[C@@H](O)CC(=O)O1 [PATUPILONE]
- IC50 [1]: 0.0014 µM

Molecule: C=C1C(=O)O[C@@H](C)[C@@H]1O
- inhibition at 75 µg/mL [2]: 92%
- MIC [3]: 150 µg/mL (≈ 1170 µM)
- inhibition at 150 µg/mL [4]: 99%
- inhibition at 37 µg/mL [5]: 85%
- Activity [6]: inactive
- Activity [7]: inactive

Molecule: CC(C)=CCC/C(C)=C/CC/C(C)=C/CO[C@@H](C(=O)O)[C@H](CC(=O)O)C(=O)O
- MIC [8]: inactive
- MIC [9]: 150 µg/mL (≈ 378 µM)
- MIC [10]: 75 µg/mL (≈ 189 µM)
- MIC [11]: inactive
- Activity [12]: Non-Toxic
- Activity [13]: Non-Toxic
- MIC [14]: 37.5 µg/mL (≈ 94.6 µM)
- MIC [15]: 18.8 µg/mL (≈ 47.4 µM)
- MIC [16]: 9.4 µg/mL (≈ 23.7 µM)

Molecule: C/C(=C\CC/C(C)=C/CC/C(C)=C/CC/C(C)=C/CO[C@@H](C(=O)O)[C@H](CC(=O)O)C(=O)O)CO
- MIC [8]: inactive
- MIC [9]: 75 µg/mL (≈ 156 µM)
- MIC [10]: 75 µg/mL (≈ 156 µM)
- MIC [11]: inactive
- Activity [12]: Non-Toxic
- Activity [13]: Non-Toxic
- MIC [14]: 37.5 µg/mL (≈ 78 µM)
- MIC [15]: 37.5 µg/mL (≈ 78 µM)
- MIC [16]: 18.8 µg/mL (≈ 39 µM)

Molecule: CC(C)=CCC/C(C)=C/CC/C(C)=C/CC/C(C)=C/CO[C@@H](C(=O)O)[C@H](CC(=O)O)C(=O)O
- inhibition at 256 µg/mL [17]: 86%
- MIC ([8]; Hansenula anomala): 150 µg/mL (≈ 323 µM)
- inhibition at 256 µg/mL [18]: 49%
- MIC [3]: > 256 µg/mL
- IC50 [19]: 6 µM
- MIC [9]: 300 µg/mL (≈ 646 µM)
- inhibition at 64 µg/mL [20]: 54%
- MIC [10]: 75 µg/mL (≈ 161 µM)
- MIC [11]: inactive
- inhibition at 64 µg/mL [21]: 1.5%
- inhibition at 128 µg/mL [22]: 37%
- inhibition at 16 µg/mL [23]: 72%
- Activity [24]: Dose-dependent effect
- MIC [25]: 64 µg/mL (≈ 138 µM)
- inhibition at 8 µg/mL [26]: 52%
- Activity [13]: Non-Toxic
- MIC [14]: 300 µg/mL (≈ 646 µM)
- MIC [15]: 300 µg/mL (≈ 646 µM)
- inhibition at 16 µg/mL [27]: 28%
- MIC [16]: 37.5 µg/mL (≈ 80.7 µM)

Molecule: NYSTATIN
- MIC [8]: 16.7 µg/mL
- MIC [10]: 9.4 µg/mL
- MIC [25]: 16.7 µg/mL
- MIC [14]: 16.7 µg/mL

Molecule: C/C(=C\CC/C(C)=C/CO[C@@H](C(=O)O)[C@H](CC(=O)O)C(=O)O)CC/C=C(\C)CC[C@H](O)C(C)(C)O
- MIC [8]: inactive
- MIC [9]: inactive
- MIC [10]: 300 µg/mL (≈ 602 µM)
- MIC [11]: inactive
- Activity [12]: Non-Toxic
- Activity [13]: Non-Toxic
- MIC [14]: inactive
- MIC [15]: inactive
- MIC [16]: 300 µg/mL (≈ 602 µM)

Molecule: COC(=O)C[C@H](C(=O)O)[C@@H](OC/C=C(\C)CC/C=C(\C)CC/C=C(\C)CCC=C(C)C)C(=O)O
- inhibition at 256 µg/mL [17]: 86%
- MIC [8]: inactive
- MIC [3]: > 256 µg/mL
- MIC [9]: 300 µg/mL (≈ 627 µM)
- inhibition at 64 µg/mL [20]: 11%
- MIC [10]: 150 µg/mL (≈ 313 µM)
- MIC [11]: inactive
- Activity [12]: Non-Toxic
- Activity [24]: Dose-dependent effect
- inhibition at 128 µg/mL [28]: 38%
- Activity [13]: Non-Toxic
- MIC [14]: inactive
- MIC [15]: 300 µg/mL (≈ 627 µM)
- MIC [16]: 37.5 µg/mL (≈ 78.3 µM)

Molecule: CN(C)[C@@H]1C(=O)C(C(N)=O)=C(O)[C@@]2(O)C(=O)C3=C(O)c4c(O)cccc4[C@@](C)(O)[C@H]3[C@H](O)[C@@H]12
- MIC [3]: 1 µg/mL (≈ 2.17 µM)
- MIC [9]: 1 µg/mL (≈ 2.17 µM)
- MIC [16]: 8.3 µg/mL (≈ 18 µM)

Molecule: C/C(=C\CC/C(C)=C/CO[C@@H](C(=O)O)[C@H](CC(=O)O)C(=O)O)CC/C=C(\C)CC/C=C(\C)C(=O)O
- MIC [8]: inactive
- MIC [9]: inactive
- MIC [10]: inactive
- MIC [11]: inactive
- Activity [12]: Non-Toxic
- Activity [13]: Non-Toxic
- MIC [14]: inactive
- MIC [15]: inactive
- MIC [16]: 75 µg/mL (≈ 152 µM)

Molecule: O=C(O)c1cn(C2CC2)c2cc(N3CCNCC3)c(F)cc2c1=O [CIPROFLOXACIN]
- MIC [29]: 2.3 µg/mL (≈ 6.94 µM)
- MIC [15]: 2.3 µg/mL (≈ 6.94 µM)

Molecule: CC(C)=CCC[C@@](C)(O)[C@@H](O)CC/C(C)=C/CC/C(C)=C/CO[C@@H](C(=O)O)[C@H](CC(=O)O)C(=O)O
- MIC [8]: inactive
- MIC [9]: inactive
- MIC [10]: inactive
- MIC [11]: inactive
- Activity [12]: Non-Toxic
- Activity [13]: Non-Toxic
- MIC [14]: inactive
- MIC [15]: inactive

Molecule: C[C@@H]1CO[C@H]2[C@@H]1CC[C@H](C)[C@]21C=C(CO)CC1
- MIC [8]: inactive
- MIC [9]: inactive
- MIC [10]: 75 µg/mL (≈ 317 µM)
- MIC [11]: inactive
- Activity [12]: Non-Toxic
- Activity [13]: Non-Toxic
- MIC [14]: inactive
- MIC [15]: 300 µg/mL (≈ 1270 µM)
- MIC [16]: 75 µg/mL (≈ 317 µM)

Source: ChEMBL document CHEMBL4251671, “Microporenic Acids A-G, Biofilm Inhibitors, and Antimicrobial Agents from the Basidiomycete Microporus Species” (J Nat Prod, 2018)
